{
  "source": "ChEMBL document CHEMBL4422613",
  "about": "“Amarisolide F, an Acylated Diterpenoid Glucoside and Related Terpenoids from Salvia amarissima” (J Nat Prod, 2019)",
  "key": {"Homo sapiens [1]": {"organism": "Homo sapiens", "experiment": "Inhibition of MDR protein in human MCF7/Vin cells cultured in absence of vinblastine assessed as reversal fold at 25 ug/ml after 72 hrs by sulforhodamine B assay", "format": "cell-based"}, "Homo sapiens [2]": {"organism": "Homo sapiens", "experiment": "Inhibition of MDR protein in human MCF7/Vin cells cultured in presence of vinblastine assessed as reversal fold at 25 ug/ml after 72 hrs by sulforhodamine B assay", "format": "cell-based"}, "Homo sapiens [3]": {"organism": "Homo sapiens", "experiment": "Inhibition of MDR protein in human MCF7/Vin cells cultured in absence of vinblastine assessed as reversal fold at 5 ug/ml after 72 hrs by sulforhodamine B assay", "format": "cell-based"}, "Homo sapiens [4]": {"organism": "Homo sapiens", "experiment": "Inhibition of MDR protein in human MCF7/Vin cells cultured in presence of vinblastine assessed as reversal fold at 5 ug/ml after 72 hrs by sulforhodamine B assay", "format": "cell-based"}, "Homo sapiens [5]": {"organism": "Homo sapiens", "experiment": "Inhibition of MDR protein in human MCF7/Vin cells cultured in absence of vinblastine assessed as reversal fold after 72 hrs by sulforhodamine B assay", "format": "cell-based"}, "Homo sapiens [6]": {"organism": "Homo sapiens", "experiment": "Inhibition of MDR protein in human MCF7/Vin cells cultured in presence of vinblastine assessed as reversal fold after 72 hrs by sulforhodamine B assay", "format": "cell-based"}, "MDA-MB-231": {"tested_on": "MDA-MB-231", "experiment": "Cytotoxicity against human MDA-MB-231 cells after 72 hrs by sulforhodamine B assay", "format": "functional, cell-based", "conditions": "MDA-MB-231, 72 h"}, "HeLa": {"tested_on": "HeLa", "experiment": "Cytotoxicity against human HeLa cells after 72 hrs by sulforhodamine B assay", "format": "functional, cell-based"}, "HCT-15": {"tested_on": "HCT-15", "experiment": "Cytotoxicity against human HCT15 cells after 72 hrs by sulforhodamine B assay", "format": "functional, cell-based", "conditions": "HCT-15, 72 h"}, "HCT-116": {"tested_on": "HCT-116", "experiment": "Cytotoxicity against human HCT116 cells after 72 hrs by sulforhodamine B assay", "format": "functional, cell-based", "conditions": "HCT-116, 72 h"}, "MCF7": {"tested_on": "MCF7", "experiment": "Cytotoxicity against human MCF7 cells after 72 hrs by sulforhodamine B assay", "format": "functional, cell-based", "conditions": "MCF7, 72 h", "outline": "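Cells kept in RPMI 1640 with 10% FBS at 37 °C, 5% CO2 in humidified air. Log-phase cells were treated in triplicate with compound at 0.4–42.1 μM for 72 h.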"}, "Homo sapiens [7]": {"organism": "Homo sapiens", "experiment": "Inhibition of MDR protein in human MCF7/Vin cells cultured in absence of vinblastine assessed as reversal fold at 42.1 uM after 72 hrs by sulforhodamine B assay", "format": "cell-based", "outline": "(§1)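 Sensitive MCF-7 and MDR MCF-7/Vin cells in RPMI 1640 with 10% FBS at 37 °C, 5% CO2. The Vin+ stock was kept in medium with […] vinblastine and the Vin− stock in vinblastine-free medium. Cells were exposed to vinblastine (0.7 nM–11 μM) with or without compound (42.1 μM) for 72 h.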"}, "Homo sapiens [8]": {"organism": "Homo sapiens", "experiment": "Inhibition of MDR protein in human MCF7/Vin cells cultured in presence of vinblastine assessed as reversal fold at 42.1 uM after 72 hrs by sulforhodamine B assay", "format": "cell-based", "outline": "as §1"}},
  "data": [
    {"smiles": "C[C@@H]1C(=O)CC2=C(/C=C\\C=C\\[C@@]13C[C@@H](O)c1ccoc1[C@H]3O)C(=O)OC2", "values": [
      {"measurement": "fold change (FC)", "setting": "Homo sapiens [1]", "value": 8440},
      {"measurement": "fold change (FC)", "setting": "Homo sapiens [2]", "value": 10700}
    ]},
    {"smiles": "COC(=O)[C@H]1[C@H]2C[C@@H]3c4[nH]c5cc(OC)ccc5c4CCN3C[C@H]2C[C@@H](OC(=O)c2cc(OC)c(OC)c(OC)c2)[C@@H]1OC", "values": [
      {"measurement": "fold change (FC)", "setting": "Homo sapiens [3]", "value": 5},
      {"measurement": "fold change (FC)", "setting": "Homo sapiens [4]", "value": 29.2}
    ]},
    {"smiles": "O=C1C=CC[C@]2(O)C(=O)OC[C@@]12CCc1ccc(-c2ccoc2)oc1=O", "values": [
      {"measurement": "fold change (FC)", "setting": "Homo sapiens [5]", "value": 3.1},
      {"measurement": "fold change (FC)", "setting": "Homo sapiens [6]", "value": 5.8}
    ]},
    {"smiles": "CC(=O)OC[C@H]1O[C@@H](OC(=O)[C@H]2CC[C@@]34COC(=O)[C@@]3(O)CC=C[C@@]4(O)[C@@]2(C)CC(=O)c2ccoc2)[C@H](O)[C@@H](O)[C@@H]1O", "values": [
      {"measurement": "IC50", "setting": "MDA-MB-231", "value": "> 42", "unit": "µM"},
      {"measurement": "IC50", "setting": "HeLa", "value": "> 42", "unit": "µM"},
      {"measurement": "IC50", "setting": "HCT-15", "value": "> 42", "unit": "µM"},
      {"measurement": "IC50", "setting": "HCT-116", "value": "> 42", "unit": "µM"},
      {"measurement": "IC50", "setting": "MCF7", "value": "> 42", "unit": "µM"},
      {"measurement": "fold change (FC)", "setting": "Homo sapiens [7]", "value": 2.1},
      {"measurement": "fold change (FC)", "setting": "Homo sapiens [8]", "value": 12}
    ]},
    {"smiles": "CC(=O)O[C@H]1O[C@@H](c2ccoc2)C[C@]12[C@H](C)C(=O)C[C@@]13COC(=O)C1=CC=C[C@H]32", "values": [
      {"measurement": "fold change (FC)", "setting": "Homo sapiens [5]", "value": 54},
      {"measurement": "fold change (FC)", "setting": "Homo sapiens [6]", "value": 2.6}
    ]}
  ]
}
